From PubChem BioAssay
Compounds with a hit are over-represented: about 3.5% of the library has one in this group of screens.
RGS4 act = RGS4 potentiators or activators, primary screen, cell-based, HEK293 M3R inducible RGS4, calcium flux; 310,000 compounds, 0.92% hits; B-score at 10 µM; carbachol calcium flux Fluo4; active compounds read low; AID 463111, 2010;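 active means B-score of the integrated calcium signal more than 4 SD below the library mean, with starting fluorescence not abnormally high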;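 further: negative B-score means reduced calcium response which marks RGS4 activation or potentiation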
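Reagent: ECmax carbachol challenge; Test system: M3R-expressing HEK293 line, RGS4 induced by doxycycline; Schedule: overnight RGS4 induction, 30 min dye load 37 °C, 20 min compound RT; Detection: calcium dye Fluo4 fluorescence; Read-out: Agonist-evoked peak-minus-minimum fluorescence over baseline, integrated ratio, B score.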
MrgX1 PAM = positive allosteric modulators of MrgX1, primary screen, HEK293 cells, Fluo-4 calcium flux; Mas-related G-protein coupled receptor member X1 (Homo sapiens), Q96LB2; FDSS; active compounds read high; B-score at 10 µM; 310,000 compounds, 0.63% hits; AID 588675, 2011;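 active means plate-corrected calcium response at least 3 library SD above typical, normal starting fluorescence, not activating the receptor alone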;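 further: compound read alongside a low EC10 to EC30 dose of BAM8-22 agonist; peak minus trough fluorescence over baseline measured at the second addition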
Target sequence (Q96LB2 whole entry, looked up): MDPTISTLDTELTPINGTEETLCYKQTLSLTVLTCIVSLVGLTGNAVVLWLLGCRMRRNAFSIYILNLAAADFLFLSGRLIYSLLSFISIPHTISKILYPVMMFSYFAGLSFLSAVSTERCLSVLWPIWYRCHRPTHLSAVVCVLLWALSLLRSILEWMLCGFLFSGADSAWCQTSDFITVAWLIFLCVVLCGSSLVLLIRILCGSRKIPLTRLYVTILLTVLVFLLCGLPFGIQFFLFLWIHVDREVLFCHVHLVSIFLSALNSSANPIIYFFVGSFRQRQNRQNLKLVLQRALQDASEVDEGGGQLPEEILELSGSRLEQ
MrgX1 ag = agonists of human MrgX1 receptor, primary screen, HEK293 cells, Fluo-4 calcium flux. 310,000 compounds, 0.44% hits. B-score at 10 µM. Mas-related G-protein coupled receptor member X1 (Homo sapiens), Q96LB2. Fluo-4 calcium fluorescence, agonist mode; active compounds read high;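 active means calcium response B-score plate-corrected fluorescence ratio at least 3 library SD, with starting fluorescence B-score inside 5 SD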
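Material: MrgX1-expressing HEK293 cells; input: 15,000 cells per well; doses: test compound given as first of three sequential additions; schedule: overnight plating before 1 h dye loading; technique: Fluo-4 NW calcium-flux fluorescence, kinetic read; evaluation: baseline-normalised fluorescence change ratio, B-scored; control set: plate-wise positive and negative controls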
MrgX1 antagonist = antagonists of human MrgX1 receptor, primary screen, HEK293 cells, Fluo-4 calcium flux | Mas-related G-protein coupled receptor member X1 (Homo sapiens), Q96LB2 | BAM8-22 antagonism; active compounds read low | B-score at 10 µM | 310,000 compounds, 1.3% hits | AID 588676, 2011;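 active means calcium-response B-score plate-corrected more than 3 library SD below zero, starting fluorescence within 5 deviations, no agonist response on first addition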;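 further: peak minus trough fluorescence over baseline after final BAM8-22 challenge near maximal dose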
RGS4 inh = RGS4 inhibitors, primary screen, cell-based, HEK293 M3R inducible RGS4, calcium flux | Fluo-4 calcium flux; active compounds read high; triggered by carbachol at its EC20 | B-score at 10 µM | 310,000 compounds, 0.45% hits;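 active means B-score, a plate-corrected calcium signal, over three deviations above library mean, with baseline fluorescence within five deviations of library mean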;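 further: RGS4 expression induced by doxycycline in cells with stable M3 receptor; B-score is computed from the integrated fluorescence ratio over baseline after carbachol; higher B-score means a larger calcium signal and so more RGS4 inhibition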
Target sequence (P49798 whole entry, looked up): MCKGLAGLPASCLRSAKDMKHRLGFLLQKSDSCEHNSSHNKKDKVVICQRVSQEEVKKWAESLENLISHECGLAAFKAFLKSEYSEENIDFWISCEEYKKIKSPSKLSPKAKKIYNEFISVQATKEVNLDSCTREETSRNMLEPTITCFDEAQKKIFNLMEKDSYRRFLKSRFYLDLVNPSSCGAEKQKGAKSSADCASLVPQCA
A number is an active result; i = inactive; nt = not tested or not shown.

SMILES | RGS4 act | MrgX1 PAM | MrgX1 ag | MrgX1 antagonist | RGS4 inh
Cc1ccc(C)c(N(C(=O)c2snc(C(N)=O)c2N)C(C(=O)NCC2CCCO2)c2cccs2)c1 (centres undefined) | i | i | i | i | i
COc1ccc(CNC(=O)[C@@H](C)NC(=O)C2CCN(C(=O)[C@@H](N)CCSC)CC2)cc1 | i | i | i | i | i
NC(N)=N/N=C/c1ccc(OCc2ccccc2Cl)cc1 | -10 | i | i | i | i
Fc1ccccc1CNc1nc(-c2cccnc2)nc2ccccc12 | -9.1 | i | 37.8 | i | i
CCCCCN1C(=O)/C(=C/c2c(N3CCc4ccccc4C3)nc3ccccn3c2=O)SC1=S | i | i | i | -8.7 | i
c1nc(N2CCOCC2)c2c3c(sc2n1)CCCC3 | i | i | i | i | i
O=C(NCCCN1CCCC1=O)c1ccc(NS(=O)(=O)c2cccc([N+](=O)[O-])c2)cc1 | i | i | i | i | i
CC(=O)N1N=C(c2ccccc2)CC1c1cn(Cc2ccccc2)c2ccccc12 (centres undefined) | i | i | i | -4.6 | i
COc1ccc(NC(=S)NCc2ccccc2)c(OC)c1 | i | i | i | i | i
O=[N+]([O-])c1ccc(S(=O)(=O)N2CCN(C3CCN(Cc4ccccc4)CC3)CC2)cc1 | -7.5 | i | i | i | i
O=C(COc1ccccc1)N1c2ccccc2Sc2ccccc21 | i | i | i | i | i
COC(=O)c1cnc(SCC(=O)c2ccccc2)n1C | i | i | i | i | i
O=S(=O)(Nc1ccc2c(c1)OCCO2)c1cccs1 | i | i | i | -4.56 | i
COc1ccc(SCC(=O)c2cc(C)c(OC(=S)N(C)C)c(C)c2)cc1 | -7 | i | i | i | i
COc1cc(C(CC(=O)Nc2ccccn2)N2Cc3ccccc3C2=O)cc(OC)c1OC (centres undefined) | i | i | i | i | i
Nc1c(-c2ccc(Cl)cc2)cnn1-c1cc(C(F)(F)F)cc(C(F)(F)F)c1 | i | 14.2 | i | i | i
CCc1nc2ccccc2c(=O)n1NC(=O)c1c(O)c2ccccc2n(CC)c1=O | i | 12 | i | i | i
O=C(/C=C/c1ccccc1Cl)Nc1ccc(-c2nnc3n2CCCCC3)cc1 | -8.1 | i | i | i | i
Clc1ccccc1CN(Cc1ccccc1)C(c1cccs1)c1nnnn1C1CCCC1 (centres undefined) | i | i | i | -5.7 | i
CC(=O)N(C)c1ccc(NC(=O)Nc2ccc(C)c(C)c2)cc1 | -7.38 | i | i | i | i
CSc1nc2sc3c(c2c(=O)[nH]1)CC(C)(C)OC3 | i | i | i | i | i
CCn1c(SCC(=O)NNC(=O)c2ccc(C)cc2)nnc1-c1ccco1 | i | i | i | i | i
Oc1ccc(CCNc2ncnc3ccc(Cl)cc23)cc1 | i | i | i | -5.57 | i
COc1ccc(OC)c(C2=C/C(=C/c3ccccn3)C(=O)O2)c1 | -7.86 | i | i | i | i
CC(=O)Nc1ccc(NC(=O)C(=O)c2cn(CC(=O)N3CCCC3)c3ccccc23)cc1 | i | i | i | i | i
SMILES | RGS4 act | MrgX1 PAM | MrgX1 ag | MrgX1 antagonist | RGS4 inh
N#C/C(=C(/O)CSc1ncn[nH]1)c1nc2ccccc2[nH]1 | i | i | i | -6.09 | i
CN(Cc1cnccn1)Cc1nc(Cc2ccccc2Cl)no1 | i | i | i | i | i
CCOC(=O)Nc1ccc2c(c1)N(C(=O)N1CCN(C)CC1)c1ccccc1S2 | -7.3 | i | i | i | i
C/C=C/C=C/C(=O)OC(C)C(=O)Nc1cc([N+](=O)[O-])ccc1OC (centres undefined) | i | 7.6 | i | i | i
Cc1ccc(N2CC(C(=O)NCCS(=O)(=O)N3CCN(c4ccccc4)CC3)CC2=O)cc1C (centres undefined) | i | i | i | i | i
COc1cc(N2CCCC2)c(OC)cc1/C=C(/C#N)c1ccc(F)cc1 | i | i | i | -4.93 | i
C/C(CC(=O)Nc1ccccc1F)=N\NC(=O)Cc1ccc(Cl)cc1 | i | i | i | i | i
Cc1cccc(CN2C(=O)/C(=C\c3ccc(C(=O)NCCN4CCOCC4)cc3)Sc3ccccc32)c1 | -7.3 | i | i | i | i
CCCCn1c(N)c(N(CC(C)C)C(=O)c2ccc(-c3ccc([N+](=O)[O-])cc3)o2)c(=O)[nH]c1=O | i | i | i | i | i
Cn1c(=O)c(C(=O)NNC(=O)c2ccccc2Br)c(O)c2ccccc21 | i | 8.4 | i | i | i
Cc1ccccc1Oc1nc2c(C)cccn2c(=O)c1/C=C(\C#N)C(=O)Nc1c(C)n(C)n(-c2ccccc2)c1=O | i | i | i | i | i
O=C1/C(=C/c2ccc(O)c(O)c2)SC(=S)N1Nc1ccccc1 | i | nt | nt | nt | i
O=S(=O)(Cc1ccccc1)N=Nc1c(O)[nH]c2ccc(Br)cc12 | i | 10.5 | i | i | i
CCOC(=O)c1c(NC(=O)CN2CCOCC2)sc2c1CCCC2=O | i | i | i | i | i
C/C(=C\C(=O)c1ccc(Cl)s1)N(C)C | i | 9.2 | i | i | i
COc1ccc(CCNC(=O)C2CC3Cn4c(nc5ccccc54)C3N2c2ccccc2)cc1 (centres undefined) | i | i | i | i | i
CN(CCOc1ccccc1)C(=O)c1ccc(F)c(S(=O)(=O)N2CCOCC2)c1 | i | i | i | i | i
COc1cccc(C(=O)C[n+]2ccccc2/C=N/O)c1 | -7.4 | i | i | i | i
O=C(CCNS(=O)(=O)c1ccccc1)N1CCCCCC1 | -7.1 | i | i | i | i
Cc1sc2nc(CSc3cccc(C(F)(F)F)c3)[nH]c(=O)c2c1C | i | i | i | -5.1 | i
CCC(=O)Nc1cccc(C(=O)/C=C/c2ccccc2)c1 | i | i | 35 | i | i
O=C(NCCCC1CCCC1)C1CCC(=O)N(Cc2cccc(C(F)(F)F)c2)C1 (centres undefined) | i | i | i | i | i
CC/C(=C\c1oc2cc3ccccc3cc2[n+]1CC)Nc1ccccc1 | i | i | 27 | i | i
CCOc1ccc(-n2c(SCC(=O)Nc3ccc(C(=O)O)cc3)nc3ccccc3c2=O)cc1 | i | i | i | i | i
CCOC(=O)c1cnc2ccc(C(=O)OC)cc2c1NCCc1ccc(OC)c(OC)c1 | i | i | i | -6.4 | i
